Measured values: ChEMBL document CHEMBL4359864, “The synthesis and in vitro biological evaluation of novel fluorinated tetrahydrobenzo[j]phenanthridine-7,12-diones against Mycobacterium tuberculosis” (Eur J Med Chem, 2019)
pIC50: −log10 of the molar value. In brackets after ≈: the same amount, converted by molar mass. Activity calls are given as the source filed them.

Key:
[1] = system: Pseudomonas aeruginosa; test: Antibacterial activity against Pseudomonas aeruginosa ATCC 9027 incubated for 24 hrs by resazurin dye based fluorimetric assay; format: functional, organism-based; details: ATCC 9027, 24 h
Method in brief: (§1)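 Resazurin microtiter assay: compounds from 10 mM DMSO stock, twofold serial dilutions from 64 µM final in growth medium, in triplicate. Inoculum from frozen glycerol stocks. Exposure 24 h, or 7 days for Mtb H37Ra (7H9 + 0.5% glycerol + 10% OADC). Then 0.01% resazurin was added and plates were incubated at 37°C until pink. Fluorescence read at ex 550/em 590 nm; mean of triplicates.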

[2] = system: Klebsiella pneumoniae; test: Antibacterial activity against Klebsiella pneumoniae ATCC 13883 incubated for 24 hrs by resazurin dye based fluorimetric assay; format: functional, organism-based; details: ATCC 13883, 24 h; method in brief: as §1
[3] = system: Enterococcus faecium; test: Antibacterial activity against Enterococcus faecium ATCC 19434 incubated for 24 hrs by resazurin dye based fluorimetric assay; format: functional, organism-based; details: ATCC 19434, 24 h; method in brief: as §1
[4] = system: Streptococcus pneumoniae; test: Antibacterial activity against Streptococcus pneumoniae ATCC BAA-334 incubated for 24 hrs by resazurin dye based fluorimetric assay; format: functional, organism-based; details: ATCC BAA-334, 24 h; method in brief: as §1
[5] = system: Mycobacterium tuberculosis; test: Antibacterial activity against Mycobacterium tuberculosis H37Ra ATCC 25177 incubated for 7 days by resazurin dye based fluorimetric assay; format: functional, organism-based; details: H37Ra ATCC 25177, 168 h; method in brief: as §1
[6] = system: Mycobacterium tuberculosis; test: Antimycobacterial activity against Mycobacterium tuberculosis H37Ra lux incubated for 7 days by luminometric assay; format: functional, organism-based; details: 168 h
Method in brief: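 Twofold serial dilutions in 7H9/OADC/glycerol, in triplicate, inoculated with a suspension of 10.000 RLU per mL. After 7 days, n-decanal (1% v/v in ethanol) was added and luminescence read. IC50 and MIC (90% growth reduction) were derived from the mean of triplicates.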

[7] = Selectivity index, ratio of […] for cytotoxicity against mouse J774A.1 cells; format: toxicity, cell-based; details: read-out: Selectivity Index
[8] = system: Mycobacterium marinum; test: Antimycobacterial activity against Mycobacterium marinum NCTC 2275 by resazurin dye based fluorimetric assay; format: functional, organism-based
Method in brief: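 Resazurin microtiter method as for the bacterial panel. Mycobacteria grown in 7H9 with 10% OADC and 0.5% glycerol; for BCG, 0.05% Tween 80 replaced the glycerol. Cultures were sonicated and needle-passed to single cells. Incubation at 37°C, or 32°C for M. marinum. Fluorescence read at ex 550/em 590 nm; mean of triplicates.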

[9] = molecular target: T1, CYP450 (Homo sapiens, UniProt P04798+P05177+P05181+P08684+P10632+P10635+P11509+P11712+P13584+P20813+P20815+P20853+P24462+P24903+P33260+P33261+P51589+P78329+P98187+Q02928+Q08477+Q16678+Q16696+Q5TCH4+Q6VVX0+Q7Z449+Q8TAV3+Q96SQ9+Q9HB55); test: Microsomal stability in human liver microsomes assessed as CYP450-mediated metabolism by measuring compound remaining at 5 uM and measured for 15 mins in presence of NADPH by UPLC-MS/MS analysis (reference value: 100%); format: ADME; details: read-out: Stability
Method in brief: (§2)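 Compound at 5 µM with 0.5 mg/mL liver microsomes in PBS. Phase I was started with 1 mM NADPH; phase II used 2 mM UDPGA. Diclofenac served as reference. Samples taken at 0, 15, 30 and 60 min were quenched in ice-cold acetonitrile, centrifuged at 4°C and analysed by LC-MS. Mean of at least two replicates ± SD.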

[10] = molecular target: T1, CYP450; test: Microsomal stability in human liver microsomes assessed as CYP450-mediated metabolism by measuring compound remaining at 5 uM and measured for 60 mins in presence of NADPH by UPLC-MS/MS analysis (reference value: 100%); format: ADME; details: read-out: Stability; method in brief: as §2
[11] = molecular target: T2, UGT (Homo sapiens, UniProt O60656+O75310+O75795+P06133+P0DTE4+P0DTE5+P16662+P19224+P22309+P22310+P35503+P35504+P36537+P54855+Q6UWM9+Q9BY64+Q9HAW7+Q9HAW8+Q9HAW9); test: Microsomal stability in human liver microsomes assessed as UGT-mediated metabolism by measuring compound remaining at 5 uM and measured for 15 mins in presence of UDPGA by UPLC-MS/MS analysis (reference value: 100%); format: ADME; details: read-out: Stability; method in brief: as §2
[12] = molecular target: T2, UGT; test: Microsomal stability in human liver microsomes assessed as UGT-mediated metabolism by measuring compound remaining at 5 uM and measured for 30 mins in presence of UDPGA by UPLC-MS/MS analysis (reference value: 100%); format: ADME; details: read-out: Stability; method in brief: as §2
[13] = system: CYP450; test: Microsomal stability in mouse liver microsomes assessed as CYP450-mediated metabolism by measuring compound remaining at 5 uM and measured for 30 mins in presence of NADPH by UPLC-MS/MS analysis (reference value: 100%); format: ADME; details: read-out: Stability; method in brief: as §2
[14] = system: CYP450; test: Microsomal stability in mouse liver microsomes assessed as CYP450-mediated metabolism by measuring compound remaining at 5 uM and measured for 60 mins in presence of NADPH by UPLC-MS/MS analysis (reference value: 100%); format: ADME; details: read-out: Stability; method in brief: as §2
[15] = system: UGT; test: Microsomal stability in mouse liver microsomes assessed as UGT-mediated metabolism by measuring compound remaining at 5 uM and measured for 15 mins in presence of UDPGA by UPLC-MS/MS analysis (reference value: 100%); format: ADME; details: read-out: Stability; method in brief: as §2
[16] = system: UGT; test: Microsomal stability in mouse liver microsomes assessed as UGT-mediated metabolism by measuring compound remaining at 5 uM and measured for 60 mins in presence of UDPGA by UPLC-MS/MS analysis (reference value: 100%); format: ADME; details: read-out: Stability; method in brief: as §2
[17] = system: Mycobacterium tuberculosis; test: Antimycobacterial activity against Mycobacterium tuberculosis H37Ra lux infected in mouse J774A.1 cells assessed as reduction in intracellular mycobacterial replication at 1.5 uM incubated for 24 to 72 hrs by luminometric assay relative to control; format: functional; set-up: scale not given: the % may be the effect or the level left
Method in brief: (§3)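 J774A.1 cells were infected at MOI 10 for 2 h at 37°C. Extracellular bacteria were killed with 100 µg/mL gentamicin for 1 h, then cells were washed and treated. At 24, 48 and 72 h, cells were lysed with 1% Triton X-100 and n-decanal was added to the lysate. Luminescence (RLU) reported as mean of triplicates ± SD.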

[18] = system: Mycobacterium tuberculosis; test: Antimycobacterial activity against Mycobacterium tuberculosis H37Ra lux infected in mouse J774A.1 cells assessed as reduction in intracellular mycobacterial replication at 10.0 uM incubated for 24 to 72 hrs by luminometric assay relative to control; format: functional; set-up: scale not given: the % may be the effect or the level left; method in brief: as §3
[19] = Genotoxicity in Salmonella typhimurium TA104 harboring with pr1 assessed as S/N ratio at 1 to 100 uM measured for 4 hrs with 5 mins interval in presence of rat liver S9 fraction by luminescence based assay; format: toxicity, subcellular; details: salmonella enterica subsp. enterica serovar typhimurium, s9, 4 h
Method in brief: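 VITOTOX test. Genox (recN2-4) and Cytox (pr1) S. typhimurium TA104 strains were diluted 250-fold and grown in 869 medium for 16 h at 36°C with shaking, then diluted 10-fold and grown 1 h more. Compounds tested at 1, 10 and 100 µM, with or without rat liver S9-mix. Luminescence read for 4 h at 5-min intervals. S/N thresholds: Genox >1.5 genotoxic; Cytox <0.8 toxic, >1.5 luminescence artefact.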

Compound | pIC50 [1] | pIC50 [2] | pIC50 [3] | pIC50 [4] | pIC50 [5] | pIC50 [6] | MIC90 [6] [µM] | selectivity ratio [7] | pIC50 [8] | remaining at 0.25 h, 5 µM [9] [%] | remaining at 1 h, 5 µM [10] [%] | remaining at 0.25 h, 5 µM [11] [%] | remaining at 0.5 h, 5 µM [12] [%] | remaining at 0.5 h, 5 µM [13] [%] | remaining at 1 h, 5 µM [14] [%] | remaining at 0.25 h, 5 µM [15] [%] | remaining at 1 h, 5 µM [16] [%] | Activity [17] | Activity [18] | Ratio [19]
O=C1C2=C(C(=O)c3c1cnc1ccccc31)C1CCC2C1 (stereo not given) | < 4.19 | < 4.19 | 4.19 to 4.49 | 4.19 to 4.49 | 5.70 to 6.00 | 5.89 | 6.33 (≈ 1.74 µg/mL) | 10.2 | 5.11 | 100 | 100 | 83 | 76 | 100 | 94 | 69 | 78 | 20.68% | 84.14% | >= 0.8
O=C1C2=C(C(=O)c3c1cnc1c(F)cccc31)C1CCC2C1 (stereo not given) | < 4.19 | < 4.19 | < 4.19 | 4.19 to 4.49 | 5.70 to 6.00 | 5.81 | 4.43 (≈ 1.3 µg/mL) | 19.3 | 5.48 | 100 | 100 | 78 | 71 | 100 | 100 | 77 | 61 | inactive | inactive | >= 0.8
